Bioassay records as filed in PubChem BioAssay.
Shown are actives, neighbours in structure and some others; about 2.9% of the full set was active somewhere.
E-sel inducer: E-selectin induction on HUVECs; activation, % at 7.58 µM; 0.37% of 260,000 active; P16581; HUVEC E-selectin immunofluorescence imaging; normalized: neutral wells 0, TNF-alpha wells 100;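 active = mean E-selectin-positive cell signal at least 10% of the positive control, reached in at least 60% of replicates, without over 20% cell loss; inconclusive = no rule given, readout overlaps actives, possibly toxicity-flagged; inactive = the rest, including those meeting only one limit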
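Material: HUVEC primary endothelial cells; Amount: 3,000 cells per well; Dosing: single concentration; Medium: EGM-2 growth medium on 0.1% gelatin-coated wells; Read-out basis: percent E-selectin-positive cells; Signal: immunofluorescence imaging; Control set: TNF-alpha, DMSO.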
SIRT5 inh: blocks human SIRT5 desuccinylation of peptide; Q9NXA8; Purified SirT5, succinyl-peptide AMC, trypsin-coupled fluorescence; 1.1% of 330,000 active; AID 652115; inhibition, % at 15 µM; in the data active = inhibition above about 15%; inconclusive = no clear call, values can overlap the other calls
Target sequence (Q9NXA8 whole entry, looked up): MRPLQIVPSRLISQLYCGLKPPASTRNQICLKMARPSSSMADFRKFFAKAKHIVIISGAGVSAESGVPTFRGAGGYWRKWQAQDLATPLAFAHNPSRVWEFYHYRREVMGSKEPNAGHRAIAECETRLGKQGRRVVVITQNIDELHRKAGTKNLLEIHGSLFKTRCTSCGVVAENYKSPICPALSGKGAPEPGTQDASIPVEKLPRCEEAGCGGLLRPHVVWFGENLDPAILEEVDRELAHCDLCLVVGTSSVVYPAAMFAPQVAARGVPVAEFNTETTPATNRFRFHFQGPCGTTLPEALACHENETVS
DENV2 CPE rescue: inhibitors of DENV2 cytopathic effect | DENV2-infected cells, cytopathic effect rescue, plate reader | CPE inhibition, % at 9.99 µM | 1.7% of 350,000 active; in the data active = CPE inhibition above about 20%, passing the limit was not always enough; inconclusive = no clear call, values can overlap the other calls; tested in BHK-21 cells
Of the large screens only hits and unclear results are named; the others gave an inactive call; ! = a repeat was not active.

CCC(=O)Oc1ccc(NC(=O)c2ccco2)cc1	none
C[C@H](CO)N1C[C@H](C)[C@@H](CN(C)CC2CC2)Oc2c(NC(=O)Nc3ccc(C(F)(F)F)cc3)cccc2C1=O	none
Cc1ccc(S(=O)(=O)NCc2ccc3[nH]c(C)cc3c2)cc1	none
CCc1sc(N2[C@H](C#N)[C@@H](c3ccccc3-c3ccc(F)cc3)[C@@H]2CO)nc1C	none
Cc1[nH]nc2nc(SCC(=O)NCCC3=CCCCC3)n(-c3ccc(Br)cc3)c(=N)c12	none
COc1cccc(C(=O)N2C[C@@H]3[C@H](c4ccccc42)[C@H](CO)N3C(=O)c2ccc(F)cc2)c1	none
O=[N+]([O-])c1cc2no[n+]([O-])c2cc1N1CCCCC1	none
CCCN1C[C@@H](C)[C@H](OC)CN(C)C(=O)c2ccc(NS(=O)(=O)c3ccccc3)cc2OC[C@@H]1C	DENV2 CPE rescue 37
Oc1cc(O)c2c(c1)O[C@H](c1ccc(O)c(O)c1)[C@H](O)C2	none (no result: SIRT5 inh, DENV2 CPE rescue)
N#Cc1ccc(-c2ccc([C@H]3[C@@H](CO)N4CCCCN(C(=O)Nc5ccc(F)cc5)C[C@H]34)cc2)cc1	none
COc1ccccc1N(C)S(=O)(=O)c1ccc(C(=O)NCc2ccc3c(c2)OCO3)cc1	none (no result: E-sel inducer)
CO[C@@H]1CN(C)C(=O)c2ccc(NS(=O)(=O)c3cccc(F)c3)cc2OC[C@@H](C)N(Cc2cc(F)ccc2F)C[C@@H]1C	none (no result: SIRT5 inh)
O=C(C1CCC1)N1CC[C@H]2[C@H](CO)Nc3ccc(Br)cc3[C@H]21	none
C[C@H](CO)N1C[C@H](C)[C@H](CN(C)Cc2ccc(C(=O)O)cc2)OCCCC[C@H](C)Oc2ccc(NC(=O)CCCN(C)C)cc2C1=O	DENV2 CPE rescue 30
CCCN1C[C@H](C)[C@H](OC)CN(C)C(=O)c2cc(NS(C)(=O)=O)ccc2OC[C@H]1C	none (no result: SIRT5 inh, DENV2 CPE rescue)
COC(=O)[C@@]12C[C@@H](CC(=O)NCc3ccc(C)o3)C(=O)N(Cc3ccco3)C1=CCC(C)(C)C2	none
CCCNC(=O)C[C@@H]1CC[C@H]2[C@@H](COC[C@H](O)CN2C(=O)Nc2ccccc2OC)O1	none
C[C@@H]1CN([C@H](C)CO)C(=O)c2ccccc2-c2ccccc2CO[C@@H]1CN(C)Cc1cccc(C(F)(F)F)c1	none
Cc1ccccc1S(=O)(=O)NC(=O)C1(C)CCN1C(=O)CC(c1ccccc1)c1ccccc1 (centres undefined)	DENV2 CPE rescue 38.4
C/C=C/c1ccc2c(c1)O[C@H](CN(C)Cc1ccccc1)[C@H](C)CN([C@H](C)CO)S2(=O)=O	none
C[C@@H]1CN([C@H](C)CO)C(=O)c2cccc(NC(=O)Nc3ccccc3)c2O[C@H]1CN(C)C(=O)Nc1ccccc1	DENV2 CPE rescue 52
COc1ccccc1OCCNC(=O)C1CC(=O)N(c2cccc(SC)c2)C1 (centres undefined)	none (no result: E-sel inducer)
C[C@@H]1CN([C@H](C)CO)S(=O)(=O)c2ccc(/C=C/c3ccccc3)cc2O[C@H]1CN(C)C(=O)Nc1ccc(F)cc1	none
CN1C[C@@H]2[C@H](c3ccccc31)[C@H](CO)N2C(=O)CN1CCOCC1	DENV2 CPE rescue 37
C[C@@H]1CN([C@@H](C)CO)C(=O)c2cc(C3=CCCCC3)cnc2O[C@H]1CN(C)C(=O)NC1CCCC1	E-sel inducer 117
CCOc1ccc(-c2ccc(NS(=O)(=O)c3cc([N+](=O)[O-])c(C)c([N+](=O)[O-])c3)cc2)nn1	none (no result: E-sel inducer)
COc1ccc2c3c([nH]c2c1)[C@@H](CO)N(C(C)=O)CC31CCN(C(=O)Nc2c(C)noc2C)CC1	DENV2 CPE rescue 20.8
COc1ccc(C(=O)N/N=C/c2sc(N3CCOCC3)nc2-c2ccccc2)cc1OC	none
Cc1noc(C)c1S(=O)(=O)N(C)C[C@@H]1Oc2ccc(NC(=O)Nc3ccc(F)cc3)cc2CC(=O)N([C@@H](C)CO)C[C@@H]1C	E-sel inducer 51
O=c1[nH]c(/C=C2\C=Nc3ccccc32)c(O)n1Cc1ccccc1F	none
C[C@H]1CN([C@@H](C)CO)C(=O)c2cccc(NS(=O)(=O)c3cccs3)c2O[C@@H]1CN(C)C(=O)Nc1ccc(F)cc1	none
N#C[C@H]1[C@@H](c2ccccc2C2=CCCC2)[C@@H](CO)N1C(=O)C1CCOCC1	DENV2 CPE rescue 36
COc1ccc(S(=O)(=O)N2CCOCC2)cc1NC(=O)Cc1ccsc1	none (no result: SIRT5 inh)
Cc1ccc(CNC(=O)CSc2nnc(CNC(=O)c3ccccc3)o2)cc1	none
Nn1c(SCc2cccc(Oc3ccccc3)c2)nnc1C(F)(F)F	none
COCC(=O)Nc1ccc2c(c1)[C@H]1C[C@@H](CC(=O)NC3CCCCC3)O[C@H](CO)[C@H]1O2	DENV2 CPE rescue 32.5
C[C@H](CO)N1C[C@H](C)[C@@H](CN(C)C)Oc2ncc(-c3ccncc3)cc2C1=O	none
Cc1nc2ccc(C(=O)N3c4ccccc4N=C(c4ccc(C(F)(F)F)cc4)C3C(=O)NC(C)(C)C)cc2[nH]1 (centres undefined)	DENV2 CPE rescue 36.9 (no result: SIRT5 inh)
c1ccc(-c2cn(C[C@H]3CC[C@@H]([C@@H]4CC[C@H](Cn5cc(-c6ccccc6)nn5)O4)O3)nn2)cc1	DENV2 CPE rescue 34
CC1CCCCC1NC(=O)C1CCC(CNS(=O)(=O)c2ccc(F)cc2)CC1 (centres undefined)	none
CC(=O)c1sc(C(C)(C)C)cc1NC(=O)/C=C/C(=O)O	none
O=C(Nc1ccc(F)cc1)c1ccc(C(=O)N2CCOCC2)cc1	none
C[C@@H]1CN([C@H](C)CO)C(=O)c2cc(C3=CCCC3)cnc2O[C@H]1CN(C)C(=O)Nc1ccccc1	E-sel inducer 49
CNC(=O)C[C@H]1CC[C@H]2[C@@H](COc3ccc(NC(=O)c4cccc(F)c4)cc3C(=O)N2C)O1	E-sel inducer 91.9
O=C(Nc1ccccc1F)N1CCC(NC(=O)C23CC4CC(CC(C4)C2)C3)CC1	none (no result: E-sel inducer)
Cc1ccc(S(=O)(=O)N(C)C[C@@H]2Oc3cc(C#Cc4ccncc4)ccc3S(=O)(=O)N([C@H](C)CO)C[C@H]2C)cc1	SIRT5 inh 16
CNC[C@H]1Oc2c(NC(=O)c3ccc(-c4nccs4)cc3)cccc2C(=O)N([C@@H](C)CO)C[C@H]1C	none
CCS(=O)(=O)N1CCCCN2[C@H](C1)[C@@H](c1ccc(-c3ccc(C#N)cc3)cc1)[C@@H]2CO	DENV2 CPE rescue 41
COc1ccc(S(=O)(=O)N(C)C[C@@H]2Oc3cc(C#CC4CC4)ccc3S(=O)(=O)N([C@H](C)CO)C[C@H]2C)cc1	SIRT5 inh 15
COc1ccc2nc(SCC(=O)c3c(N)n(C4CC4)c(=O)[nH]c3=O)[nH]c2c1	none (no result: E-sel inducer)
CCCC#Cc1ccc2c(c1)O[C@H](CN(C)C(=O)c1ccncc1)[C@H](C)CN([C@@H](C)CO)S2(=O)=O	none
CCOC(=O)C1(C)CCN1C(=O)c1cccc(C#N)c1 (centres undefined)	none
O=C(Nc1nc2c(Cl)cccc2s1)C1CC1	none
CCN(CCN(C)C)C(=O)C1CCN(S(=O)(=O)c2c(C)noc2/C=C/c2ccccc2F)CC1	none (no result: E-sel inducer)
CCNC(=O)C[C@@H]1CC[C@@H]2[C@H](COC[C@@H](O)CN2C(=O)CC)O1	none
COc1ccc2c3c([nH]c2c1)[C@@H](CO)N(C(=O)Nc1ccc(F)cc1)CC31CCN(CC2CC2)CC1	DENV2 CPE rescue 55.8
O=c1cc(CN2CCN(S(=O)(=O)c3ccccc3[N+](=O)[O-])CC2)nc2sccn12	none (no result: E-sel inducer)
COCC#Cc1cnc2c(c1)C(=O)N([C@H](C)CO)C[C@@H](C)[C@@H](CN(C)C(=O)c1ccc(F)cc1)O2	none
COCCCn1c(=O)/c(=C\c2ccc(OC(F)F)c(OC)c2)s/c1=C(/C#N)C(N)=O	none
COc1ccc(CN(C)CC(=O)Nc2c(C)cccc2C)c(OC)c1	none (no result: E-sel inducer)
C[C@@H]1CN([C@@H](C)CO)C(=O)Cc2cc(NC(=O)CCCCCC(=O)Nc3ccccc3N)ccc2O[C@@H]1CN(C)Cc1ccc(Cl)c(Cl)c1	none
CCC(=O)N1CC2(C1)[C@H](c1ccccc1)[C@@H](CO)N2C(=O)c1ccncc1	DENV2 CPE rescue 23.0
C[C@@H]1CCCCO[C@@H](CN(C)Cc2ccc(C(=O)O)cc2)[C@H](C)CN([C@H](C)CO)C(=O)c2cc(NC(=O)c3ccccc3)ccc2O1	DENV2 CPE rescue 79
